Active and inactive are the calls of the source. No cut-off for these calls is given here.
Experiments:
Homo sapiens [1] = species on record: Homo sapiens; experiment: Effect on VEGF-stimulated PI3K signaling pathway in HUVEC assessed as AKT phosphorylation level at 20 uM pretreated for 10 mins followed by VEGF stimulation and subsequent compound addition measured after 20 mins by Western blot analysis relative to control
How it was run: (§1)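 HUVEC grown to confluence in M199 with 10% FCS, ECGS, heparin, hydrocortisone, then starved ≥4 h in medium alone. Pre-incubated 10 min at 37°C with compound 20 µM in DMSO, then VEGF 50 ng/mL plus compound for 20 min. Lysates (30 µg) immunoblotted for phospho-ERK1/2, phospho-p38MAPK or phospho-Akt, with tubulin as loading control. ECL detection, densitometry. Results given relative to VEGF+DMSO on the same blot (100%), ≥2 independent experiments.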

Homo sapiens [2] = species on record: Homo sapiens; experiment: Effect on VEGF-stimulated MAPK signaling pathway in HUVEC assessed as p38 MAPK phosphorylation level at 20 uM pretreated for 10 mins followed by VEGF stimulation and subsequent compound addition measured after 20 mins by Western blot analysis relative to control; how it was run: as §1
Homo sapiens [3] = species on record: Homo sapiens; experiment: Effect on VEGF-stimulated MAPK signaling pathway in HUVEC assessed as ERK1/2 phosphorylation level at 20 uM pretreated for 10 mins followed by VEGF stimulation and subsequent compound addition measured after 20 mins by Western blot analysis relative to control; how it was run: as §1
HUVEC = experiment: Antimigratory activity against VEGF-stimulated HUVEC at 20 uM measured up to 15 hrs in presence of CMFDA probe by microscopy-based wound healing assay; type: functional, cell-based; conditions: Homo sapiens
How it was run: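 Confluent HUVEC (48 h growth) labelled with CMFDA (1:5000 of 10 mM stock), scratched with sterile tip, washed with PBS, then given VEGF 50 ng/mL plus compound 20 µM (DMSO control). Wounds imaged at 0 and 15 h by microscopy. Colonized area = area 0 h − area 15 h, expressed as percent of control set at 100%.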

Structure (SMILES) | Activity (Homo sapiens [1]) | Activity (Homo sapiens [2]) | Activity (Homo sapiens [3]) | Activity (HUVEC)
CCOC(=O)c1cc(NC(=O)Nc2cccc(C(F)(F)F)c2)n(CC(O)c2ccccc2)n1 (stereo not given) | inactive | -61% | Active | inactive
CCOC(=O)c1cnn(CC(C)O)c1NC(=O)Nc1cccc(C(F)(F)F)c1 (stereo not given) | Active | Active | Active | inactive
CCOC(=O)c1cnn(CC(=O)c2ccccc2)c1NC(=O)Nc1ccccc1F | inactive | Active | inactive | inactive
CC(C)(C)c1cc2n(n1)CC(c1ccccc1)N2C(=O)Nc1cccc(C(F)(F)F)c1 (stereo not given) | Active | 140% |  | inactive
NC(=O)c1cnn2c1N(C(=O)Nc1cccc(C(F)(F)F)c1)C(c1ccccc1)C2 (stereo not given) | Active | 200 to 300% | inactive | inactive
CC(C)(C)c1cc(NC(=O)Nc2ccc(F)cc2)n(CC(O)c2ccccc2)n1 (stereo not given) | -83% | -70% | -67% | inactive
CC(C)(C)c1cc(NC(=O)Nc2cccc(F)c2)n(CC(O)c2ccccc2)n1 (stereo not given) | Active | 199% | Active | inactive
CCCC(O)Cn1ncc(C(=O)OCC)c1NC(=O)Nc1cccc(C(F)(F)F)c1 (stereo not given) | -29% | 180% | -59% | Active
CC(C)(C)c1cc(NC(=O)Nc2ccccc2F)n(CC(O)c2ccccc2)n1 (stereo not given) | inactive | -74% | Active | inactive
CCOC(=O)c1cnn(CC(=O)c2ccccc2)c1NC(=O)Nc1cccc(C(F)(F)F)c1 | Active | Active | Active | inactive
O=C(c1cnn2c1N(C(=O)Nc1cccc(C(F)(F)F)c1)C(c1ccccc1)C2)N1CCCCC1 (stereo not given) | Active | 200 to 300% | 83% | inactive
CCOC(=O)c1cnn(CC(O)CC)c1NC(=O)Nc1cccc(C(F)(F)F)c1 (stereo not given) | Active | Active | inactive | inactive
CC(C)(C)c1cc(NC(=O)Nc2cccc(C(F)(F)F)c2)n(CC(O)c2ccccc2)n1 (stereo not given) |  | Active | Active | inactive
CCOC(=O)c1cnn(CC(=O)c2ccccc2)c1NC(=O)Nc1cccc(F)c1 | 63% | Active | Active | inactive
CCOC(=O)c1cc(NC(=O)Nc2ccccc2F)n(CC(O)c2ccccc2)n1 (stereo not given) | inactive | 97% | -89% | inactive
CCOC(=O)c1cnn(CC(O)c2ccccc2)c1NC(=O)Nc1cccc(C(F)(F)F)c1 (stereo not given) | -37% | 150% | -70% | inactive
CCOC(=O)c1cc(NC(=O)Nc2cccc(F)c2)n(CC(O)c2ccccc2)n1 (stereo not given) | 51% | Active | Active | inactive

Continued, in another order:

Activity (Homo sapiens [1]) | Activity (Homo sapiens [2]) | Activity (Homo sapiens [3]) | Structure (SMILES) | Activity (HUVEC)
Active | Active |  | CC(C)(C)c1cc2n(n1)CC(c1ccccc1)N2C(=O)Nc1cccc(F)c1 (stereo not given) | inactive
inactive | Active |  | CC(C)(C)c1cc2n(n1)CC(c1ccccc1)N2C(=O)Nc1ccccc1F (stereo not given) | inactive
Active | Active |  | CCOC(=O)c1cc2n(n1)CC(c1ccccc1)N2C(=O)Nc1cccc(F)c1 (stereo not given) | inactive
Active | Active |  | CCOC(=O)c1cc2n(n1)CC(c1ccccc1)N2C(=O)Nc1ccc(F)cc1 (stereo not given) | inactive
Active | Active |  | CC(C)(C)c1cc2n(n1)CC(c1ccccc1)N2C(=O)Nc1ccc(F)cc1 (stereo not given) | inactive
96% | Active | Active | CCOC(=O)c1cnn(CC(=O)c2ccccc2)c1NC(=O)Nc1ccc(F)cc1 | inactive
inactive | Active |  | CCOC(=O)c1cc2n(n1)CC(c1ccccc1)N2C(=O)Nc1ccccc1F (stereo not given) | inactive
Active | 200 to 300% | -26% | CCOC(=O)c1cnn2c1N(C(=O)Nc1cccc(C(F)(F)F)c1)C(c1ccccc1)C2 (stereo not given) | inactive
inactive | -81% | Active | CCOC(=O)c1cc(NC(=O)Nc2ccc(F)cc2)n(CC(O)c2ccccc2)n1 (stereo not given) | inactive
Active | Active | -75% | CCOC(=O)c1cc2n(n1)CC(c1ccccc1)N2C(=O)Nc1cccc(C(F)(F)F)c1 (stereo not given) | inactive

Source: ChEMBL document CHEMBL4033621, “Design, synthesis and biological evaluation of new pyrazolyl-ureas and imidazopyrazolecarboxamides able to interfere with MAPK and PI3K upstream signaling involved in the angiogenesis” (Eur J Med Chem, 2017)
